From ChEMBL document CHEMBL1255284, “Aspergillus section Fumigati: antifungal susceptibility patterns and sequence-based identification” (2008)
≈ marks a conversion by molar mass, not a printed value.

Columns and labels:
Aspergillus lentulus [1] = assay: Antimicrobial activity against Aspergillus lentulus isolate CNM-CM-4387 obtained from sputum of patient after 48 hrs by broth microdilution method; type: functional; settings: isolate CNM-CM-4387, 48 h
Method in brief: (§1)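 CLSI M38-A broth microdilution with modifications: RPMI 1640 with L-glutamine, 2% glucose, buffered to pH 7 with 0.165 M MOPS. Inoculum of 1 × 10^5 to 5 × 10^5 CFU/ml from 3- to 5-day-old cultures. Incubated 35°C, 48 h, humid. Visual reading with a mirror. MIC is complete growth inhibition; echinocandin MEC is hyphal morphological alteration. Azoles 8 to 0.015 μg/ml; others 16 to 0.03 μg/ml.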

Aspergillus viridinutans [2] = assay: Antimicrobial activity against Aspergillus viridinutans isolate CNM-CM-4518 obtained from nail of patient after 48 hrs by broth microdilution method; type: functional; settings: isolate CNM-CM-4518, 48 h; method in brief: as §1
Aspergillus lentulus [3] = assay: Antimicrobial activity against Aspergillus lentulus isolate CNM-CM-3538 obtained from sputum of patient after 48 hrs by broth microdilution method; type: functional; settings: isolate CNM-CM-3538, 48 h; method in brief: as §1
Aspergillus lentulus [4] = assay: Antimicrobial activity against Aspergillus lentulus isolate CNM-CM-4415 obtained from sputum of patient after 48 hrs by broth microdilution method; type: functional; settings: isolate CNM-CM-4415, 48 h; method in brief: as §1
Aspergillus lentulus [5] = assay: Antimicrobial activity against Aspergillus lentulus isolate CNM-CM-3583 obtained from sputum of patient after 48 hrs by broth microdilution method; type: functional; settings: isolate CNM-CM-3583, 48 h; method in brief: as §1
[6] = tested on: Aspergillus fumigatiaffinis; assay: Antimicrobial activity against Aspergillus fumigatiaffinis isolate CNM-CM-3227 obtained from bronchoalveolar lavage fluid of patient after 48 hrs by broth microdilution method; settings: isolate CNM-CM-3227, Lung
Aspergillus lentulus [7] = assay: Antimicrobial activity against Aspergillus lentulus isolate CNM-CM-4420 obtained from nail of patient after 48 hrs by broth microdilution method; type: functional; settings: isolate CNM-CM-4420, 48 h; method in brief: as §1
Neosartorya hiratsukae [8] = assay: Antimicrobial activity against Neosartorya hiratsukae isolate CNM-CM-3305 obtained from skin of patient after 48 hrs by broth microdilution method; type: functional; settings: Aspergillus hiratsukae, isolate CNM-CM-3305, 48 h; method in brief: as §1
[9] = tested on: Aspergillus fumisynnematus; assay: Antimicrobial activity against Aspergillus fumisynnematus isolate CNM-CM-4063 obtained from bronchoalveolar aspirate of patient after 48 hrs by broth microdilution method; type: functional; settings: isolate CNM-CM-4063, Lung; method in brief: as §1
Aspergillus lentulus [10] = assay: Antimicrobial activity against Aspergillus lentulus isolate CNM-CM-4370 obtained from sputum of patient after 48 hrs by broth microdilution method; type: functional; settings: isolate CNM-CM-4370, 48 h; method in brief: as §1
Aspergillus lentulus [11] = assay: Antimicrobial activity against Aspergillus lentulus isolate CNM-CM-3537 obtained from sputum of patient after 48 hrs by broth microdilution method; type: functional; settings: isolate CNM-CM-3537, 48 h; method in brief: as §1
Aspergillus fumigatus = assay: Antimicrobial activity against Aspergillus fumigatus ATCC 2004305 after 48 hrs by broth microdilution method; type: functional; settings: ATCC 2004305, 48 h
Aspergillus lentulus [12] = assay: Antimicrobial activity against Aspergillus lentulus isolate CNM-CM-3599 obtained from sputum of patient after 48 hrs by broth microdilution method; type: functional; settings: isolate CNM-CM-3599, 48 h; method in brief: as §1
Aspergillus lentulus [13] = assay: Antimicrobial activity against Aspergillus lentulus isolate CNM-CM-4330 obtained from sputum of patient after 48 hrs by broth microdilution method; type: functional; settings: isolate CNM-CM-4330, 48 h; method in brief: as §1
Neosartorya hiratsukae [14] = assay: Antimicrobial activity against Neosartorya hiratsukae isolate CNM-CM-3764 obtained from oropharyngeal exudate of patient after 48 hrs by broth microdilution method; type: functional; settings: Aspergillus hiratsukae, isolate CNM-CM-3764, 48 h; method in brief: as §1
Aspergillus lentulus [15] = assay: Antimicrobial activity against Aspergillus lentulus isolate CNM-CM-4426 obtained from sputum of patient after 48 hrs by broth microdilution method; type: functional; settings: isolate CNM-CM-4426, 48 h; method in brief: as §1
Aspergillus lentulus [16] = assay: Antimicrobial activity against Aspergillus lentulus isolate CNM-CM-3364 obtained from bronchoalveolar lavage fluid of patient after 48 hrs by broth microdilution method; type: functional; settings: isolate CNM-CM-3364, Lung; method in brief: as §1
Neosartorya hiratsukae [17] = assay: Antimicrobial activity against Neosartorya hiratsukae isolate CNM-CM-3740 obtained from oropharyngeal exudate of patient after 48 hrs by broth microdilution method; type: functional; settings: Aspergillus hiratsukae, isolate CNM-CM-3740, 48 h; method in brief: as §1
Aspergillus lentulus [18] = assay: Antimicrobial activity against Aspergillus lentulus isolate CNM-CM-3134 obtained from sputum of patient after 48 hrs by broth microdilution method; type: functional; settings: isolate CNM-CM-3134, 48 h; method in brief: as §1
[19] = tested on: Neosartorya pseudofischeri; assay: Antimicrobial activity against Neosartorya pseudofischeri isolate CNM-CM-3769 obtained from sputum of patient after 48 hrs by broth microdilution method; type: functional; settings: Aspergillus thermomutatus
Method in brief: (§2)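 CLSI M38-A broth microdilution with modifications: RPMI 1640 with L-glutamine, MOPS-buffered to pH 7, plus 2% glucose. Inoculum 1 × 10^5 to 5 × 10^5 CFU/ml from 3–5-day cultures. Incubated at 35°C for 48 h, humid. Read visually with a mirror. MIC = complete growth inhibition; echinocandin MEC = altered hyphal morphology. QC strain A. fumigatus ATCC 2004305.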

Aspergillus viridinutans [20] = assay: Antimicrobial activity against Aspergillus viridinutans isolate CNM-CM-3147 obtained from oropharyngeal exudate of patient after 48 hrs by broth microdilution method; type: functional; settings: isolate CNM-CM-3147, 48 h; method in brief: as §1
[21] = tested on: Neosartorya pseudofischeri; assay: Antimicrobial activity against Neosartorya pseudofischeri isolate CNM-CM-4060 obtained from sputum of patient after 48 hrs by broth microdilution method; type: functional; settings: Aspergillus thermomutatus; method in brief: as §2
Aspergillus lentulus [22] = assay: Antimicrobial activity against Aspergillus lentulus isolate CNM-CM-1290 obtained from sputum of patient after 48 hrs by broth microdilution method; type: functional; settings: isolate CNM-CM-1290, 48 h; method in brief: as §1
[23] = tested on: Aspergillus fumigatiaffinis; assay: Antimicrobial activity against Aspergillus fumigatiaffinis isolate CNM-CM-2280 obtained from sputum of patient after 48 hrs by broth microdilution method; settings: isolate CNM-CM-2280, 48 h
Neosartorya hiratsukae [24] = assay: Antimicrobial activity against Neosartorya hiratsukae isolate CNM-CM-3303 obtained from skin of patient after 48 hrs by broth microdilution method; type: functional; settings: Aspergillus hiratsukae, isolate CNM-CM-3303, 48 h; method in brief: as §1
Aspergillus lentulus [25] = assay: Antimicrobial activity against Aspergillus lentulus isolate CNM-CM-4428 obtained from skin of patient after 48 hrs by broth microdilution method; type: functional; settings: isolate CNM-CM-4428, 48 h; method in brief: as §1
Neosartorya hiratsukae [26] = assay: Antimicrobial activity against Neosartorya hiratsukae isolate CNM-CM-4328 obtained from cornea of patient after 48 hrs by broth microdilution method; type: functional; settings: Aspergillus hiratsukae, isolate CNM-CM-4328, Cornea; method in brief: as §1
[27] = tested on: Neosartorya pseudofischeri; assay: Antimicrobial activity against Neosartorya pseudofischeri isolate CNM-CM-2270 obtained from sputum of patient after 48 hrs by broth microdilution method; type: functional; settings: Aspergillus thermomutatus, isolate CNM-CM-2270, 48 h; method in brief: as §2
[28] = tested on: Neosartorya pseudofischeri; assay: Antimicrobial activity against Neosartorya pseudofischeri isolate CNM-CM-3914 obtained from nail of patient after 48 hrs by broth microdilution method; type: functional; settings: Aspergillus thermomutatus, isolate CNM-CM-3914, 48 h; method in brief: as §2

For `C[C@@H](c1ncncc1F)[C@](O)(Cn1cncn1)c1ccc(F)cc1F` [VORICONAZOLE], the MIC (Aspergillus lentulus [1]) was 4 µg/mL (≈ 11.5 µM), the MIC (Aspergillus viridinutans [2]) was 4 µg/mL (≈ 11.5 µM) and the MIC (Aspergillus lentulus [3]) was 7.5 µg/mL (≈ 21.5 µM). It also gave an MIC (Aspergillus lentulus [4]) of 5.33 µg/mL (≈ 15.3 µM), an MIC (Aspergillus lentulus [5]) of 3.5 µg/mL (≈ 10 µM) and an MIC [6] of 5.6 µg/mL (≈ 16 µM). The MIC (Aspergillus lentulus [7]) was 5.33 µg/mL (≈ 15.3 µM), the MIC (Neosartorya hiratsukae [8]) was 0.375 µg/mL (≈ 1.07 µM) and the MIC [9] was 0.83 µg/mL (≈ 2.38 µM). For the same compound, the MIC (Aspergillus lentulus [10]) was 5.33 µg/mL (≈ 15.3 µM), the MIC (Aspergillus lentulus [11]) was 3.5 µg/mL (≈ 10 µM) and the MIC (Aspergillus fumigatus) was 0.25 µg/mL (≈ 0.716 µM). For the same compound, the MIC (Aspergillus lentulus [12]) was 4 µg/mL (≈ 11.5 µM), the MIC (Aspergillus lentulus [13]) was 3 µg/mL (≈ 8.59 µM) and the MIC (Neosartorya hiratsukae [14]) was 1.66 µg/mL (≈ 4.75 µM). It also gave an MIC (Aspergillus lentulus [15]) of 5.33 µg/mL (≈ 15.3 µM), an MIC (Aspergillus lentulus [16]) of 5.6 µg/mL (≈ 16 µM) and an MIC (Neosartorya hiratsukae [17]) of 1 µg/mL (≈ 2.86 µM). The MIC (Aspergillus lentulus [18]) was 6 µg/mL (≈ 17.2 µM), the MIC [19] was 3.33 µg/mL (≈ 9.53 µM) and the MIC (Aspergillus viridinutans [20]) was 4 µg/mL (≈ 11.5 µM). It also gave an MIC [21] of 3.33 µg/mL (≈ 9.53 µM), an MIC (Aspergillus lentulus [22]) of 4.5 µg/mL (≈ 12.9 µM) and an MIC [23] of 6.66 µg/mL (≈ 19.1 µM). It also gave an MIC (Neosartorya hiratsukae [24]) of 0.5 µg/mL (≈ 1.43 µM), an MIC (Aspergillus lentulus [25]) of 5 µg/mL (≈ 14.3 µM) and an MIC (Neosartorya hiratsukae [26]) of 1.25 µg/mL (≈ 3.58 µM). For the same compound, the MIC [27] was 3 µg/mL (≈ 8.59 µM) and the MIC [28] was 6.66 µg/mL (≈ 19.1 µM).

`CCC(C)n1ncn(-c2ccc(N3CCN(c4ccc(OCC5COC(Cn6cncn6)(c6ccc(Cl)cc6Cl)O5)cc4)CC3)cc2)c1=O` (stereo not drawn) [ITRACONAZOLE] gave an MIC (Aspergillus lentulus [1]) of 8 µg/mL (≈ 11.3 µM), an MIC (Aspergillus viridinutans [2]) of 16 µg/mL (≈ 22.7 µM) and an MIC (Aspergillus lentulus [3]) of 8.25 µg/mL (≈ 11.7 µM). For the same compound, the MIC (Aspergillus lentulus [4]) was 16 µg/mL (≈ 22.7 µM), the MIC (Aspergillus lentulus [5]) was 0.43 µg/mL (≈ 0.609 µM) and the MIC [6] was 8 µg/mL (≈ 11.3 µM). For the same compound, the MIC (Aspergillus lentulus [7]) was 8 µg/mL (≈ 11.3 µM), the MIC (Neosartorya hiratsukae [8]) was 0.185 µg/mL (≈ 0.262 µM) and the MIC [9] was 0.25 µg/mL (≈ 0.354 µM). The MIC (Aspergillus lentulus [10]) was 8 µg/mL (≈ 11.3 µM), the MIC (Aspergillus lentulus [11]) was 8.25 µg/mL (≈ 11.7 µM) and the MIC (Aspergillus fumigatus) was 0.125 µg/mL (≈ 0.177 µM). It also gave an MIC (Aspergillus lentulus [12]) of 0.5 µg/mL (≈ 0.709 µM), an MIC (Aspergillus lentulus [13]) of 6 µg/mL (≈ 8.5 µM) and an MIC (Neosartorya hiratsukae [14]) of 0.33 µg/mL (≈ 0.468 µM). For the same compound, the MIC (Aspergillus lentulus [15]) was 6.66 µg/mL (≈ 9.44 µM), the MIC (Aspergillus lentulus [16]) was 8 µg/mL (≈ 11.3 µM) and the MIC (Neosartorya hiratsukae [17]) was 0.16 µg/mL (≈ 0.227 µM). It also gave an MIC (Aspergillus lentulus [18]) of 10.2 µg/mL (≈ 14.5 µM), an MIC [19] of 8 µg/mL (≈ 11.3 µM) and an MIC (Aspergillus viridinutans [20]) of 14.4 µg/mL (≈ 20.4 µM). It also gave an MIC [21] of 11 µg/mL (≈ 15.6 µM), an MIC (Aspergillus lentulus [22]) of 9.25 µg/mL (≈ 13.1 µM) and an MIC [23] of 6.66 µg/mL (≈ 9.44 µM). The MIC (Neosartorya hiratsukae [24]) was 0.12 µg/mL (≈ 0.17 µM), the MIC (Aspergillus lentulus [25]) was 7 µg/mL (≈ 9.92 µM) and the MIC (Neosartorya hiratsukae [26]) was 0.25 µg/mL (≈ 0.354 µM). For the same compound, the MIC [27] was 8 µg/mL (≈ 11.3 µM) and the MIC [28] was 16 µg/mL (≈ 22.7 µM).
